Tests used:
[1] = system: MCF7; assay: Growth inhibition of human MCF7 cells after 72 hrs by MTT assay; format: functional, cell-based; settings: MCF7, 72 h
How it was run: (§1)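 Human cancer cells (carcinoma: A549, MCF-7, PC-3; glioma: Hs683, U373; melanoma: SK-MEL-28) were cultured with the test compound for 72 h. Growth was read by MTT colorimetric assay, and the IC50 for in vitro growth inhibition is given in μM. Etoposide was run alongside as the reference agent.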

[2] = system: A549; assay: Growth inhibition of human A549 cells after 72 hrs by MTT assay; format: functional, cell-based; settings: A549, 72 h; how it was run: as §1
[3] = Growth inhibition of human Hs683 cells after 72 hrs by MTT assay; format: functional, cell-based; settings: Hs 683, 72 h; how it was run: as §1
[4] = Growth inhibition of human U373 cells after 72 hrs by MTT assay; format: functional, cell-based, U-373MG ATCC; settings: U373 MG; how it was run: as §1
[5] = system: SK-MEL-28; assay: Growth inhibition of human SK-MEL-28 cells after 72 hrs by MTT assay; format: functional, cell-based; settings: SK-MEL-28, 72 h; how it was run: as §1
[6] = Growth inhibition of human PC3 cells after 72 hrs by MTT assay; format: functional, cell-based; settings: PC-3, 72 h; how it was run: as §1

SMILES | IC50 [1] | IC50 [2] | IC50 [3] | IC50 [4] | IC50 [5] | IC50 [6]
C#CC(=O)/C=C/CCCCCCCCC/C=C\CCCC/C=C\CCCC/C=C\CCCCCCCCCCCCC/C=C/C(=O)C#C | 82 µM | 37 µM | > 100 µM | > 100 µM | > 100 µM | 86 µM
C#C[C@@H](O)/C=C/CCCCCCCCC/C=C\CCCC/C=C\CCCC/C=C\CCCCCCCCCCCCC/C=C/[C@H](O)C#C | 23 µM | 28 µM | 36 µM | 19 µM | 11 µM | 18 µM
C#C[C@@H](O)/C=C/CCCCCCCCCCCCC/C=C\CCCC/C=C\CCCC/C=C\C/C=C\CCCCCC(O)/C=C/[C@H](O)C#C (some centres undefined) | 15 µM | 31 µM | 23 µM | 15 µM | 3 µM | 32 µM
COc1cc([C@@H]2c3cc4c(cc3[C@@H](O[C@@H]3O[C@@H]5CO[C@@H](C)O[C@H]5[C@H](O)[C@H]3O)[C@H]3COC(=O)[C@H]23)OCO4)cc(OC)c1O [ETOPOSIDE] | 17 µM | 0.1 µM | 1 µM | 7 µM | 1 µM | 2 µM
